One assay has as its system Pseudomonas aeruginosa. Description: Antibacterial activity against Pseudomonas aeruginosa at 37 degC after 24 hrs by agar well diffusion assay. The assay is classed as functional, organism-based. Put shortly: (§1)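 Compounds dissolved in DMSO at 2.5 mg/ml initial concentration, then serially diluted two-fold in DMSO. Nutrient Agar plates were swabbed with 10^8 CFU/mL bacteria and dried about 40 min at 35 °C. Solution was placed in 6 mm wells, then 2 h pre-incubation at 25 °C and 24 h at 37 °C. MIC is the lowest concentration giving a growth-inhibition zone around the well. Duplicate.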
A general note: Agar diffusion results depend on both activity and mobility in agar.

A further assay relates to Escherichia coli. Description: Antibacterial activity against Escherichia coli at 37 degC after 24 hrs by agar well diffusion assay. The assay is classed as functional, organism-based. Put shortly: as §1
The test system of the next assay is Enterococcus. Description: Antibacterial activity against vancomycin-resistant Enterococcus species at 37 degC after 24 hrs by agar well diffusion assay. It is filed as functional, organism-based. Put shortly:
(§2)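 Bacteria kept on Nutrient Agar slants at 4 °C and subcultured before use. Suspensions of 10^8 CFU/mL were swabbed onto Nutrient Agar and the plates dried 40 min at 35 °C. Compounds were dissolved in DMSO starting at 2.5 mg/ml, serially diluted two-fold, and loaded into 6 mm wells. Plates were pre-incubated 2 h at 25 °C, then 24 h at 37 °C. Inhibition zones were read and the MIC taken as the lowest inhibiting concentration. Duplicates were run.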

Assay [1] has as its system Staphylococcus aureus. Briefly: Antibacterial activity against Staphylococcus aureus at 37 degC after 24 hrs by agar well diffusion assay. It is filed as functional. The method in brief:
as §1

For assay [2], the system named is Staphylococcus aureus. Briefly: Antibacterial activity against methicillin-resistant Staphylococcus aureus at 37 degC after 24 hrs by agar well diffusion assay. It is filed as functional. Put shortly:
as §2

A further assay has as its system Nakaseomyces glabratus. Description: Antifungal activity against Candida glabrata at 25 degC after 48 hrs by agar well diffusion assay. It is filed as functional. Put shortly: (§3)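 Yeast suspensions of 10^7 CFU/mL were swabbed onto Sabouraud Dextrose Agar and dried about 40 min at 35 °C. Compounds were dissolved in DMSO (2.5 mg/ml initial) and diluted two-fold in DMSO, then loaded into 6 mm wells. Plates: 2 h pre-incubation at 25 °C, then 48 h at 25 °C. MIC read as the lowest concentration inhibiting growth around the well, in duplicate. The C. albicans clinical isolate came from a hospitalized patient at Eskisehir Osmangazi University hospital; the standard strain came from a culture collection.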

In assay [3] the test system is Candida albicans. Description: Antifungal activity against Candida albicans ESOGU at 25 degC after 48 hrs by agar well diffusion assay. It is filed as functional. Put shortly:
as §3

In assay [4] the test system is Candida albicans. Briefly: Antifungal activity against Candida albicans at 25 degC after 48 hrs by agar well diffusion assay. It is filed as functional. Put shortly:
as §3

Another assay relates to Candida tropicalis. Briefly: Antifungal activity against Candida tropicalis at 25 degC after 48 hrs by agar well diffusion assay. The assay is classed as functional. The method in brief:
as §3

A further assay has as its system Candida parapsilosis. Description: Antifungal activity against Candida parapsilosis at 25 degC after 48 hrs by agar well diffusion assay. It is filed as functional. Put shortly:
as §3

Converted amounts (≈) assume the structure as drawn. The source made the active and inactive calls. No cut-off for these calls is given here.

Results on 15 compounds are retold here after ChEMBL document CHEMBL3232750, “Synthesis, structure-activity relationships, and in vitro antibacterial and antifungal activity evaluations of novel pyrazole carboxylic and dicarboxylic acid derivatives” (2014).

Broadly, the MIC is the least concentration at which growth counts as inhibited. Higher therefore signals a need for much substance. Regarding `CCOC(=O)c1c(C(=O)Nc2cccc(C(F)(F)F)c2)nn(-c2cccc([N+](=O)[O-])c2)c1-c1ccccc1`, the result with Pseudomonas aeruginosa, in the assay on Escherichia coli, in the assay on Enterococcus, with Staphylococcus aureus [1], in the assay on Staphylococcus aureus [2] and in the assay with Nakaseomyces glabratus was inactive. The result with Candida parapsilosis was inactive. For the same compound, the minimum inhibitory concentration (MIC) in the assay on Candida albicans [3] amounted to 50 µg/mL (≈ 95.3 µM); with Candida albicans [4], 25 µg/mL (≈ 47.7 µM); with Candida tropicalis, 50 µg/mL (≈ 95.3 µM).
`Cc1cccc(NC(=O)c2nn(-c3cccc([N+](=O)[O-])c3)c(-c3ccccc3)c2C(=O)Nc2cccc(C)c2)c1`: the result in the assay with Pseudomonas aeruginosa, in the assay on Escherichia coli, with Enterococcus, in the assay on Staphylococcus aureus [1], with Staphylococcus aureus [2] and in the assay with Nakaseomyces glabratus was inactive. The result in the assay on Candida albicans [3], in the assay on Candida albicans [4], in the assay with Candida tropicalis and with Candida parapsilosis was inactive.
`O=C(Nc1ccc(F)cc1)c1nn(-c2cccc([N+](=O)[O-])c2)c(-c2ccccc2)c1C(=O)Nc1ccc(F)cc1`: the outcome in the assay on Pseudomonas aeruginosa, in the assay with Escherichia coli, in the assay on Enterococcus, with Staphylococcus aureus [1], in the assay with Staphylococcus aureus [2] and with Nakaseomyces glabratus was inactive. Moreover, the result in the assay on Candida albicans [3], in the assay on Candida tropicalis and in the assay with Candida parapsilosis was inactive. This compound also showed an MIC in the assay with Candida albicans [4] of 25 µg/mL (≈ 46.3 µM).
As to `O=C(Nc1ccc([N+](=O)[O-])cc1)c1nn(-c2cccc([N+](=O)[O-])c2)c(-c2ccccc2)c1C(=O)Nc1ccc([N+](=O)[O-])cc1`, the result with Pseudomonas aeruginosa, in the assay with Escherichia coli, with Enterococcus, in the assay on Staphylococcus aureus [1], in the assay with Staphylococcus aureus [2] and in the assay with Nakaseomyces glabratus was inactive. The MIC against Candida albicans [3] was 25 µg/mL (≈ 42.1 µM); in the assay with Candida albicans [4], 25 µg/mL (≈ 42.1 µM); against Candida tropicalis it was 50 µg/mL (≈ 84.2 µM); in the assay with Candida parapsilosis (Lodderomyces parapsilosis), 25 µg/mL (≈ 42.1 µM).
For the compound `CCNC(=S)NC(=O)c1nn(-c2cccc([N+](=O)[O-])c2)c(-c2ccccc2)c1C(=O)NC(=S)NCC`, the outcome with Pseudomonas aeruginosa, in the assay on Escherichia coli, in the assay with Enterococcus, in the assay on Staphylococcus aureus [1], in the assay with Staphylococcus aureus [2] and in the assay with Nakaseomyces glabratus was inactive. For the same compound, the result in the assay on Candida tropicalis and in the assay on Candida parapsilosis was inactive. The MIC with Candida albicans [3] and against Candida albicans [4] was 25 µg/mL (≈ 47.6 µM) in each case.
`CCOC(=O)c1c(C(=O)Nc2ccc(C(F)(F)F)cc2)nn(-c2cccc([N+](=O)[O-])c2)c1-c1ccccc1`: the result with Pseudomonas aeruginosa, in the assay on Escherichia coli, in the assay on Enterococcus, with Staphylococcus aureus [1], in the assay on Staphylococcus aureus [2] and in the assay on Nakaseomyces glabratus was inactive. Also, the result with Candida tropicalis and in the assay with Candida parapsilosis was inactive. Besides, the MIC against Candida albicans [3] and against Candida albicans [4] was 25 µg/mL (≈ 47.7 µM) throughout.
For `CCNC(=O)NC(=O)c1nn(-c2cccc([N+](=O)[O-])c2)c(-c2ccccc2)c1C(=O)NC(=O)NCC`, the outcome in the assay on Pseudomonas aeruginosa, in the assay with Escherichia coli, in the assay on Enterococcus, with Staphylococcus aureus [1], with Staphylococcus aureus [2] and in the assay with Nakaseomyces glabratus was inactive. The result in the assay on Candida tropicalis and with Candida parapsilosis was inactive. Moreover, the MIC in the assay with Candida albicans [3] and with Candida albicans [4] was 25 µg/mL (≈ 50.7 µM) throughout.
Turning to `O=C(O)c1cnn(-c2cccc([N+](=O)[O-])c2)c1-c1ccccc1`, the result in the assay on Pseudomonas aeruginosa, with Escherichia coli, in the assay on Enterococcus, in the assay on Nakaseomyces glabratus, with Candida albicans [3] and in the assay on Candida tropicalis was inactive. Besides, the outcome in the assay with Candida parapsilosis was inactive. Besides, the MIC came to 50 µg/mL (≈ 162 µM) with Staphylococcus aureus [1], 25 µg/mL (≈ 80.8 µM) in the assay with Staphylococcus aureus [2] and 25 µg/mL (≈ 80.8 µM) against Candida albicans [4].
`O=C(Nc1ccc(C(F)(F)F)cc1)c1nn(-c2cccc([N+](=O)[O-])c2)c(-c2ccccc2)c1C(=O)Nc1ccc(C(F)(F)F)cc1`: the outcome in the assay on Pseudomonas aeruginosa, in the assay on Escherichia coli, with Enterococcus, with Staphylococcus aureus [1], with Staphylococcus aureus [2] and in the assay with Nakaseomyces glabratus was inactive. Moreover, the result in the assay on Candida albicans [3], in the assay with Candida tropicalis and in the assay with Candida parapsilosis was inactive. This compound also registered an MIC in the assay with Candida albicans [4] of 50 µg/mL (≈ 78.2 µM).
Consider `Cc1ccc(NC(=O)c2nn(-c3cccc([N+](=O)[O-])c3)c(-c3ccccc3)c2C(=O)Nc2ccc(C)cc2)cc1`, for which the result in the assay with Pseudomonas aeruginosa, with Escherichia coli, in the assay on Enterococcus, in the assay with Staphylococcus aureus [1], in the assay with Staphylococcus aureus [2] and in the assay on Nakaseomyces glabratus was inactive. Also, the result in the assay on Candida albicans [3], in the assay on Candida tropicalis and in the assay on Candida parapsilosis was inactive. Further, the MIC with Candida albicans [4] came to 25 µg/mL (≈ 47 µM).
Regarding `CCOC(=O)c1c(C(=O)Nc2ccccc2C(F)(F)F)nn(-c2cccc([N+](=O)[O-])c2)c1-c1ccccc1`, the outcome in the assay on Pseudomonas aeruginosa, in the assay with Escherichia coli, in the assay with Enterococcus, in the assay on Staphylococcus aureus [1], in the assay on Staphylococcus aureus [2] and in the assay with Nakaseomyces glabratus was inactive. Also, the outcome in the assay with Candida tropicalis and in the assay on Candida parapsilosis was inactive. In addition, the MIC in the assay with Candida albicans [3] and in the assay on Candida albicans [4] was 50 µg/mL (≈ 95.3 µM) in each case.
Take `CCOC(=O)c1c(C(=O)Nc2ccccc2F)nn(-c2cccc([N+](=O)[O-])c2)c1-c1ccccc1`: the result in the assay with Pseudomonas aeruginosa, in the assay with Escherichia coli, in the assay with Enterococcus, in the assay on Staphylococcus aureus [1], in the assay with Staphylococcus aureus [2] and with Candida tropicalis was inactive. Besides, the result with Candida parapsilosis was inactive. In addition, the MIC against Nakaseomyces glabratus was found to be 50 µg/mL (≈ 105 µM); against Candida albicans [3], 50 µg/mL (≈ 105 µM); in the assay on Candida albicans [4], 25 µg/mL (≈ 52.7 µM).
As to `O=c1[nH][nH]c(=O)c2c(-c3ccccc3)n(-c3cccc([N+](=O)[O-])c3)nc12`, the outcome with Pseudomonas aeruginosa, in the assay with Escherichia coli, in the assay on Enterococcus, in the assay on Staphylococcus aureus [1], in the assay on Staphylococcus aureus [2] and in the assay with Nakaseomyces glabratus was inactive. Moreover, the result with Candida albicans [3], in the assay on Candida tropicalis and with Candida parapsilosis was inactive. Besides, the minimal inhibitory concentration (MIC) against Candida albicans [4] was 50 µg/mL (≈ 143 µM).
Regarding `CNC(=O)NC(=O)c1nn(-c2cccc([N+](=O)[O-])c2)c(-c2ccccc2)c1C(=O)NC(=O)NC`, the outcome in the assay on Pseudomonas aeruginosa, in the assay on Escherichia coli, in the assay with Enterococcus, with Nakaseomyces glabratus, with Candida tropicalis and in the assay with Candida parapsilosis was inactive. For the same compound, the MIC in the assay with Staphylococcus aureus [1] was 50 µg/mL (≈ 107 µM); in the assay on Staphylococcus aureus [2], 50 µg/mL (≈ 107 µM); against Candida albicans [3], 25 µg/mL (≈ 53.7 µM); with Candida albicans [4], 25 µg/mL (≈ 53.7 µM).
`O=C(Nc1cccc(F)c1)c1nn(-c2cccc([N+](=O)[O-])c2)c(-c2ccccc2)c1C(=O)Nc1cccc(F)c1`: the outcome in the assay with Pseudomonas aeruginosa, with Escherichia coli, in the assay with Enterococcus, in the assay with Staphylococcus aureus [1], in the assay with Staphylococcus aureus [2] and in the assay on Nakaseomyces glabratus was inactive. For the same compound, the outcome in the assay on Candida albicans [3], with Candida tropicalis and with Candida parapsilosis was inactive. Further, the minimal inhibitory concentration (MIC) with Candida albicans [4] worked out at 50 µg/mL (≈ 92.7 µM).
